SMILES strings stand for the structures.

In experiment [1] the target is T1, Prostaglandin G/H synthase 1 (Homo sapiens, UniProt P23219). The experiment is described as follows: Inhibition of human Prostaglandin G/H synthase 1 at 0.1 ug/mL expressed as mean percent inhibition of control PGE-2 production. Summed up: (§1)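 Human COX-1 and COX-2 genes expressed in a baculovirus system; microsomes prepared from High Five insect cells and used as the enzyme source. Activity read as PGE2 production. Each dose run in duplicate wells within each experiment, and values given as mean percent inhibition of control PGE2.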

In experiment [2] the target is T1, Prostaglandin G/H synthase 1. The experiment in a line: Inhibition of human Prostaglandin G/H synthase 1 at 1 ug/mL expressed as mean percent inhibition of control PGE-2 production. Summed up:
as §1

The target is the same in experiment [3]. The experiment in a line: Inhibition of human Prostaglandin G/H synthase 1 at 10 ug/mL expressed as mean percent inhibition of control PGE-2 production. Summed up:
as §1

T1 sequence (P23219 whole entry): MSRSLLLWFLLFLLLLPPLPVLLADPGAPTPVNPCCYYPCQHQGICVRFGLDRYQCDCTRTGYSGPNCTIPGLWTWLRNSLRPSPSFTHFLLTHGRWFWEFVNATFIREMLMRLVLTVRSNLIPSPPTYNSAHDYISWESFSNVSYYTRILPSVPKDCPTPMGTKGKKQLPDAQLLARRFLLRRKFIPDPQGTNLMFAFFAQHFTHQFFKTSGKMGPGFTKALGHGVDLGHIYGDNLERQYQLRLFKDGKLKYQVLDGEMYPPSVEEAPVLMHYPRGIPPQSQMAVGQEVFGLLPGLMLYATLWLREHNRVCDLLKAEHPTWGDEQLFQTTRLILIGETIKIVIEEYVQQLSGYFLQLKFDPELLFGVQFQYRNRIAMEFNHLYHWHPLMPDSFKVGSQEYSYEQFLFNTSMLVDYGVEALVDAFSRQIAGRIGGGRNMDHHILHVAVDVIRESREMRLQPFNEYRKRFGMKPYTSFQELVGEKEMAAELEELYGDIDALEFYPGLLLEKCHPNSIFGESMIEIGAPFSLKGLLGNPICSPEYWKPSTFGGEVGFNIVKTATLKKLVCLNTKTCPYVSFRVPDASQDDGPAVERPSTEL

In the case of `CN1C(c2nc3ccccc3[nH]2)=C(O)c2ccccc2S1(=O)=O`, the inhibition (usually the drop in the measured response relative to a control, in per cent) in experiment [1] is -4%; in experiment [2] it was 4%; in experiment [3], 16%.

For `CN1C(C(=O)Nc2nccs2)=C(O)c2sc3cc(Cl)ccc3c2S1(=O)=O`, the inhibition in experiment [1] is 99%; in experiment [2], 100%; in experiment [3], 100%.

For the molecule `CN1C(C(=O)Nc2ccccc2)=C(O)c2ccc3ccccc3c2S1(=O)=O`, the inhibition in experiment [1] worked out at 4%; in experiment [2], 64%; in experiment [3], 88%.

As to `CN1C(C(=O)Nc2ccccc2)=C(O)c2cc(Cl)ccc2S1(=O)=O`, the inhibition in experiment [1] worked out at 15%; in experiment [2] it was 16%; in experiment [3] it was 17%.

Take `CN1C(O)=C(C(=O)Nc2ccc(Cl)cc2Cl)c2sc(Cl)cc2S1(=O)=O`: the inhibition came out at 32% in experiment [1], 57% in experiment [2] and 91% in experiment [3].

As for `CN1C(O)=C(C(=O)Nc2ccc(Cl)cc2Cl)c2c(ccc(Cl)c2Cl)S1(=O)=O`, the inhibition turned out to be 19% in experiment [1], 55% in experiment [2] and 98% in experiment [3].

For the molecule `Cc1cnc(NC(=O)C2=C(O)c3ccccc3S(=O)(=O)N2)s1`, the inhibition was determined as 14% in experiment [1], 18% in experiment [2] and 41% in experiment [3].

Turning to `CN1C(C(=O)Nc2nccs2)=C(O)c2ccc3ccccc3c2S1(=O)=O`, the inhibition stood at 75% in experiment [1], 100% in experiment [2] and 100% in experiment [3].

For `CN1C(C(=O)Nc2ccc(Cl)cc2)=C(O)c2cc(F)ccc2S1(=O)=O`, the inhibition in experiment [1] is 6%; in experiment [2] it was 16%; in experiment [3] it was 40%.

Turning to `Cc1cc2c(s1)S(=O)(=O)N(C)C(C(=O)Nc1nccs1)=C2O`, the inhibition in experiment [1] was 1%; in experiment [2], 5%.

For the molecule `CCn1c2c(c3ccccc31)S(=O)(=O)N(C)C(C(=O)Nc1ccccn1)=C2O`, the inhibition in experiment [1] was -4%; in experiment [2] it was -1%; in experiment [3] it was 25%.

Turning to `Cc1cnc(NC(=O)C2=C(O)c3ccccc3S(=O)(=O)N2Cc2ccccc2)s1`, the inhibition in experiment [1] turned out to be 3%; in experiment [2] it was 10%; in experiment [3] it was 42%.

Turning to `CCn1c2c(c3ccccc31)S(=O)(=O)N(C)C(C(=O)Nc1nccs1)=C2O`, the inhibition in experiment [2] is -1%; in experiment [3], 81%.

On to `O=C(Nc1cccc(Cl)c1)C1=C(O)c2cc(Cl)ccc2S(=O)(=O)C1`, for which the inhibition was -10% in experiment [1], 64% in experiment [2] and 94% in experiment [3].

Turning to `CN1C(C(=O)Nc2nc(C(F)(F)F)cs2)=C(O)c2ccccc2S1(=O)=O`, the inhibition in experiment [1] was found to be 8%; in experiment [2], 19%; in experiment [3], 72%.

On to `Cc1ccc2c(c1)/C(=C(\O)Nc1ccc(Cl)cc1Cl)C(=O)N(C)C2=O`, for which the figures for the inhibition in experiment [1], in experiment [2] and in experiment [3] were 79%, 100% and 100%, respectively.

`CN1C(C(=O)Nc2ccccc2)=C(O)c2ccccc2S1(=O)=O`: the values for the inhibition in experiment [1], in experiment [2] and in experiment [3] were -8%, 16% and 26%, respectively.

For `COc1ccc2c(c1)C(O)=C(C(=O)Nc1ccccc1)N(C)S2(=O)=O`, the inhibition in experiment [1] was -6%; in experiment [2], -5%; in experiment [3], -3%.

Consider `CN1C(O)=C(C(=O)Nc2ccccn2)c2ccc(Cl)cc2S1(=O)=O`, for which the inhibition in experiment [1] turned out to be 7%; in experiment [2], 41%; in experiment [3] it was 45%.

For `COc1ccc2c(c1)S(=O)(=O)N(C)C(C(=O)Nc1ccccc1)=C2O`, the inhibition in experiment [1] is -8%; in experiment [2], 15%; in experiment [3], 3%.

As for `CN1C(C(=O)Nc2ccccn2)=C(O)c2c(c3ccccc3n2C)S1(=O)=O`, the results for the inhibition in experiment [1], in experiment [2] and in experiment [3] were 0%, 14% and 90%, respectively.

In the case of `O=C(Nc1cccc(Cl)c1)C1=C(O)c2ccccc2[S+]([O-])C1` (centres undefined), the values for the inhibition in experiment [1], in experiment [2] and in experiment [3] were -2%, -2% and 38%, respectively.

`Cc1nnc(NC(=O)C2=C(O)c3ccccc3S(=O)(=O)N2C)s1`: the results for the inhibition in experiment [1], in experiment [2] and in experiment [3] were 0%, 18% and 2%, respectively.

In the case of `CC1(C)Sc2ccccc2C(O)=C1C(=O)Nc1cccc(Cl)c1`, the inhibition in experiment [1] was determined as 3%; in experiment [2], 20%; in experiment [3], 29%.

With `CN1C(C(=O)Nc2ccccc2)=C(O)c2c(c3ccccc3n2C)S1(=O)=O`, the inhibition came out at 9% in experiment [1], 31% in experiment [2] and 93% in experiment [3].

Consider `CN1C(O)=C(C(=O)Nc2ccccc2)c2ccccc2S1(=O)=O`, for which the inhibition in experiment [1] worked out at 65%; in experiment [2], 92%; in experiment [3], 100%.

For the molecule `COc1ccc2c(c1)S(=O)(=O)N(C)C(C(=O)Nc1ccccn1)=C2O`, the inhibition in experiment [1] is -2%; in experiment [2], 9%; in experiment [3] it was 44%.

As to `O=C(Nc1ccccn1)C1=C(O)c2cc(Cl)ccc2SC1`, the inhibition is 27% in experiment [1], 58% in experiment [2] and 92% in experiment [3].

Turning to `Cc1nc(NC(=O)C2=C(O)c3ccccc3S(=O)(=O)N2C)sc1C`, the inhibition in experiment [1] came out at 1%; in experiment [2], 22%; in experiment [3], 66%.

Consider `Cc1ccc2c(c1)/C(=C(\O)Nc1ncc(C)s1)C(=O)N(C)C2=O`, for which the inhibition worked out at 30% in experiment [1], 52% in experiment [2] and 51% in experiment [3].

Consider `CN1C(C(=O)Nc2ccccn2)=C(O)c2cc(F)ccc2S1(=O)=O`, for which the inhibition was found to be 0% in experiment [1], 11% in experiment [2] and 27% in experiment [3].

In the case of `Cc1cnc(NC(=O)C2=C(O)c3ccccc3SC2)s1`, the inhibition stood at 16% in experiment [1], 29% in experiment [2] and 35% in experiment [3].

As for `COc1ccc2c(c1)c1c(n2C)C(O)=C(C(=O)Nc2nccs2)N(C)S1(=O)=O`, the inhibition came out at 3% in experiment [1], 33% in experiment [2] and 86% in experiment [3].

In the case of `Cc1cnc(NC(=O)C2=C(O)N(C)S(=O)(=O)c3cc(Cl)ccc32)s1`, the inhibition in experiment [1] was determined as 10%; in experiment [2] it was 66%; in experiment [3], 94%.

Consider `Cc1cc(NC(=O)C2=C(O)c3ccccc3S(=O)(=O)N2C)no1`, for which the inhibition in experiment [1] is -2%; in experiment [2], 7%; in experiment [3], 10%.

Take `Cc1cc2c(s1)C(C(=O)Nc1ccc(Cl)cc1)=C(O)N(C)S2(=O)=O`: the inhibition was found to be 40% in experiment [1], 80% in experiment [2] and 98% in experiment [3].

As to `Cc1cnc(NC(=O)C2=C(O)c3sc(C)cc3S(=O)(=O)N2C)s1`, the inhibition was determined as 31% in experiment [1], 68% in experiment [2] and 93% in experiment [3].

On to `Cc1cnc(N/C(O)=C2\C(=O)N(C)C(=O)c3ccc(Cl)cc32)s1`, for which the inhibition is 5% in experiment [1], 35% in experiment [2] and 76% in experiment [3].

Turning to `Cc1ccc2c(c1)S(=O)(=O)N(C)C(O)=C2C(=O)Nc1ccccc1Cl`, the inhibition in experiment [1] stood at 63%; in experiment [2], 98%; in experiment [3], 97%.

Regarding `O=C(Nc1ccc(Cl)cc1Cl)C1=C(O)N(Cc2ccccc2)S(=O)(=O)c2ccc(F)cc21`, the inhibition was 3% in experiment [1], 39% in experiment [2] and 98% in experiment [3].

As for `CN1C(C(=O)Nc2ccccn2)=C(O)c2ccc(F)cc2S1(=O)=O`, the values for the inhibition in experiment [1], in experiment [2] and in experiment [3] were 3%, 26% and 74%, respectively.

Take `O=C(Nc1ccc(Cl)cc1Cl)C1=C(O)N(C2CC2)S(=O)(=O)c2ccc(Cl)cc21`: the inhibition in experiment [1] was found to be 24%; in experiment [2], 65%; in experiment [3] it was 100%.

For the molecule `CN1C(C(=O)Nc2ncc(-c3ccccc3)s2)=C(O)c2ccccc2S1(=O)=O`, the inhibition in experiment [1] was determined as 6%; in experiment [2], 55%; in experiment [3] it was 97%.

As for `O=C1/C(=C(/O)Nc2ccc(Cl)cc2Cl)c2cc(Cl)ccc2C(=O)N1Cc1ccccc1`, the inhibition was 6% in experiment [1], 84% in experiment [2] and 100% in experiment [3].

Consider `COc1ccc2c(c1)C(O)=C(C(=O)Nc1ncc(C)s1)N(C)S2(=O)=O`, for which, in experiment [1], the inhibition was -1%.

For `CN1C(C(=O)Nc2ccccc2)=C(O)c2c(c3cc(Cl)ccc3n2C)S1(=O)=O`, the inhibition in experiment [1] was found to be 1%; in experiment [2] it was 10%.

For the molecule `CN1C(C(=O)Nc2ccccn2)=C(O)c2c(c3cc(Cl)ccc3n2C)S1(=O)=O`, the inhibition came out at 28% in experiment [2] and 90% in experiment [3].

Turning to `Cn1c(C(=O)Nc2ccccn2)c(O)c2ccccc2c1=O`, the values for the inhibition in experiment [2] and in experiment [3] were -3% and 19%, respectively.

`CN1C(O)=C(C(=O)Nc2ccccn2)c2cc(Cl)ccc2S1(=O)=O`: the figures for the inhibition in experiment [2] and in experiment [3] were 53% and 96%, respectively.

For `Cc1ccc2c(c1)C(O)=C(C(=O)Nc1ccccn1)N(C)S2(=O)=O`, the results for the inhibition in experiment [1] and in experiment [2] were -9% and 5%, respectively.

As for `Cc1cnc(NC(=O)C2=C(O)c3ccccc3SC2(C)C)s1`, the inhibition in experiment [2] is 11%; in experiment [3] it was 16%.

In the case of `CN1C(C(=O)Nc2nccs2)=C(O)c2ccccc2S1(=O)=O`, the inhibition in experiment [2] turned out to be 17%; in experiment [3], 51%.

In the case of `CN1C(C(=O)Nc2ccccc2)=C(O)c2c(ccc3ccccc23)S1(=O)=O`, the inhibition was -5% in experiment [2] and 18% in experiment [3].

Turning to `CN1C(C(=O)Nc2ccccn2)=C(O)c2c(ccc3ccccc23)S1(=O)=O`, the results for the inhibition in experiment [2] and in experiment [3] were -10% and 25%, respectively.

The values above are taken from ChEMBL document CHEMBL1129978, “Effect of structural modification of enol-carboxamide-type nonsteroidal antiinflammatory drugs on COX-2/COX-1 selectivity” (J Med Chem, 1997).
